This is an account of results in ChEMBL document CHEMBL4229456, “Salicylic Acid Derivatives Inhibit Oxalate Production in Mouse Hepatocytes with Primary Hyperoxaluria Type 1” (J Med Chem, 2018).

Data set [1] can be described thus: Drug metabolism in mouse liver microsomes assessed as metabolite formation at 2 uM in presence of NADPH after 60 mins by LC-HRMS method. It is filed as ADME, microsome. The following applies: 1 h.
Data set [2] deals with T1, 2-Hydroxyacid oxidase 1 (Mus musculus) (UniProt Q9WU19).
T1 sequence (whole entry): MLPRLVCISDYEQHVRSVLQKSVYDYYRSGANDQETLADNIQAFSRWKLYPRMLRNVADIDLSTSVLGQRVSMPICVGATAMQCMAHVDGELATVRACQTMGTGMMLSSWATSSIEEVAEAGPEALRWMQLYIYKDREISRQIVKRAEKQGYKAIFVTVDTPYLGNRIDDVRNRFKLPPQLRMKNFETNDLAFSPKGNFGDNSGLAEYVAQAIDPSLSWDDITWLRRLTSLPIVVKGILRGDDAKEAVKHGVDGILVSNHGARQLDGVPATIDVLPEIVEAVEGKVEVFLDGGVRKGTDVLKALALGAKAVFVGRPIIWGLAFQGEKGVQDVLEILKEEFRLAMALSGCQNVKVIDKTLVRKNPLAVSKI
Put plainly: Inhibition of glycolate oxidase in C57BL/6 Agxt1-/- mouse hepatocytes using glycolate as substrate assessed as reduction in oxalate production at 5 uM after 72 hrs post treatment. In kind it is cell-based. The gist of the method:
(§1)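 Agxt1-/- primary hepatocytes (3.0x10^5 cells/well), serum-free Williams E with 5 mM glycolate, treated at the stated concentrations. Medium oxalate quantified at the stated time by oxalate oxidase kit (H2O2/HRP, MBTH and DMAB, 595 nm) and expressed relative to control.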

Data set [3] is described as follows: Activity against horseradish peroxidase by oxalate detection based assay.
For data set [4], the target named is T2, 2-Hydroxyacid oxidase 1 (Mus musculus, UniProt Q9WU19).
T2 sequence (Q9WU19 whole entry): T1 sequence (whole entry)
Nature of the data set: Inhibition of glycolate oxidase in C57BL/6 Agxt1-/- mouse hepatocytes using glycolate as substrate assessed as reduction in oxalate production after 48 hrs. In kind it is cell-based. The method in brief:
(§2)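 Agxt1-/- hepatocytes from male C57BL/6 mice, 3.0x10^5 cells/well, in Williams E with 5% FBS and insulin/hydrocortisone. After 5 h, switched to serum-free medium and treated across a dose range with 5 mM glycolate. Medium harvested at 24, 48 and 72 h; oxalate measured by oxalate oxidase/HRP kit (MBTH/DMAB dye, 595 nm). EC50 from nonlinear regression of log concentration.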

The target in data set [5] is T1, 2-Hydroxyacid oxidase 1 (Mus musculus). Nature of the data set: Inhibition of glycolate oxidase in C57BL/6 Agxt1-/- mouse hepatocytes using glycolate as substrate assessed as reduction in oxalate production at 2.5 uM after 24 hrs post treatment relative to control. In kind it is cell-based. The method in brief:
as §1

Data set [6] addresses T2, 2-Hydroxyacid oxidase 1. Nature of the data set: Inhibition of glycolate oxidase in C57BL/6 Agxt1-/- mouse hepatocytes using glycolate as substrate assessed as reduction in oxalate production after 72 hrs. In kind it is cell-based. The method in brief:
as §2

For data set [7], the target named is T2, 2-Hydroxyacid oxidase 1. Nature of the data set: Inhibition of glycolate oxidase in C57BL/6 Agxt1-/- mouse hepatocytes using glycolate as substrate assessed as reduction in oxalate production after 24 hrs. It is filed as cell-based. The method in brief:
as §2

Data set [8] can be described thus: Half life in mouse liver microsomes at 2 uM in presence of NADPH by LC-HRMS method. In kind it is ADME, microsome.
The subject of another data set is Armoracia rusticana. Put plainly: Inhibition of horseradish peroxidase at 20 uM after 1 min by sulfonated-DCIP dye based assay. The method in brief: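 HRP counter-screen without mGO or glycolate: H2O2 (10 µL of 1:10 000) with HRP, sulfonated DCIP and 4-aminoantipyrine under mGO assay conditions, compound added from 1 mM DMSO stock. Absorbance read at 515 nm after 1 min, compared with an H2O2 standard curve. Run in duplicate.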

Data set [9] deals with Hepatocyte. Put plainly: Cytotoxicity against C57BL/6 Agxt1-/- mouse hepatocytes at 80 uM after 24 to 48 hrs by Celltiter reagent based assay. It is filed as cell-based. The gist of the method: (§3)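 Agxt1-/- hepatocytes (male C57BL/6, collagenase perfusion) seeded at 1.0x10^4 cells/well in 96-well plates and given the same compound concentrations as the 6-well oxalate cultures. At each time point, CellTiter 96 AQueous One reagent was added and incubated 2 h at 37°C, 5% CO2, with absorbance read at 493 nm.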

Data set [10] has as its target T1, 2-Hydroxyacid oxidase 1 (Mus musculus). Nature of the data set: Inhibition of glycolate oxidase in C57BL/6 Agxt1-/- mouse hepatocytes using glycolate as substrate assessed as relative oxalate level at 10 uM after 24 hrs. In kind it is cell-based. The gist of the method: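 Primary Agxt1-/- mouse hepatocytes in 6-well plates, serum-free Williams E with 5 mM glycolate, treated with 10 µM compound. Excreted oxalate measured 24 h later by oxalate oxidase–HRP colorimetric kit (595 nm) and expressed relative to untreated control. Mean ± SD, n = 3, one-way ANOVA.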

Data set [11] shares this target. Put plainly: Potency index, ratio of EC50 for CCPST to EC50 for test compound for inhibition of glycolate oxidase in C57BL/6 Agxt1-/- mouse hepatocytes using glycolate as substrate assessed as reduction in oxalate production after 24 to 72 hrs. In kind it is cell-based.
Data set [12] concerns the target T2, 2-Hydroxyacid oxidase 1. Nature of the data set: Inhibition of mouse N-terminal His-tagged glycolate oxidase expressed in BL21(DE3) Escherichia coli using glycolate as substrate by Cornish-Bowden plot analysis. The method in brief:
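Recombinant mouse GO came from E. coli carrying a pET15b Hao1 vector and was purified by affinity chromatography. Glycolate oxidation was run in 50 mM potassium phosphate pH 7. H2O2 was coupled through HRP with sulfonated DCIP/4-aminoantipyrine and read at 515 nm. Inhibitor and substrate concentrations were varied at constant enzyme, and Ki was taken from the line intersection in Cornish-Bowden and Dixon plots.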

Data set [13] addresses T2, 2-Hydroxyacid oxidase 1. Nature of the data set: Inhibition of glycolate oxidase in mouse Agxt1-/- hepatocytes using glycolate as substrate assessed as reduction in oxalate production after 72 hrs by sulfonated-DCIP dye-based assay. In kind it is cell-based.
The target in data set [14] is T1, 2-Hydroxyacid oxidase 1 (Mus musculus). Put plainly: Inhibition of mouse recombinant glycolate oxidase expressed in Escherichia coli at 25 uM using glycolate as substrate after 1 min by sulfonated DCIP dye-based assay relative to control.
Data set [15] deals with T2, 2-Hydroxyacid oxidase 1. Nature of the data set: Inhibition of glycolate oxidase in mouse Agxt1-/- hepatocytes using glycolate as substrate assessed as reduction in oxalate production after 24 hrs by sulfonated-DCIP dye-based assay. In kind it is cell-based.
For data set [16], the target named is T2, 2-Hydroxyacid oxidase 1. Nature of the data set: Inhibition of glycolate oxidase in mouse Agxt1-/- hepatocytes using glycolate as substrate assessed as reduction in oxalate production after 48 hrs by sulfonated-DCIP dye-based assay. In kind it is cell-based.
The target of data set [17] is T2, 2-Hydroxyacid oxidase 1. Put plainly: Inhibition of mouse recombinant glycolate oxidase expressed in Escherichia coli using glycolate as substrate by sulfonated DCIP dye-based assay. The gist of the method:
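Purified recombinant mGO (10 µL at 0.1 µg/µL) with saturating glycolate (22.2 mM) in 50 mM potassium phosphate pH 7. Compound at 0.2 µM–0.2 mM; H2O2 detected by HRP-coupled sulfonated DCIP/4-aminoantipyrine dye at 515 nm. IC50 from nonlinear dose-response fitting.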

For data set [18], the target named is T1, 2-Hydroxyacid oxidase 1 (Mus musculus). Nature of the data set: Inhibition of glycolate oxidase in C57BL/6 Agxt1-/- mouse hepatocytes using glycolate as substrate assessed as relative oxalate level at 12.5 uM after 24 hrs. In kind it is cell-based. The gist of the method: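 Primary hepatocytes were isolated from male C57BL/6 Agxt1-/- mouse liver by in situ collagenase perfusion. They were plated at 3.0x10^5 cells/well in supplemented Williams E with 5% FBS, then switched after 5 h to serum-free medium and treated in the presence of 5 mM glycolate. Medium was collected at 24 h, or 48 and 72 h for dose-response. Oxalate was read by oxalate oxidase/HRP (MBTH/DMAB) at 595 nm relative to control.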

The next data set deals with Mus musculus. Nature of the data set: Reduction in urine oxalate levels in Agxt1-/- mouse model at 110 mg/kg administered via oral gavage measured after 24 hrs post treatment for 11 days relative to control. It is filed as functional. Also noted: scale not given: the % may be the effect or the level left.
Data set [19] addresses T1, 2-Hydroxyacid oxidase 1 (Mus musculus). Put plainly: Inhibition of glycolate oxidase in C57BL/6 Agxt1-/- mouse hepatocytes using glycolate as substrate assessed as reduction in oxalate production at 12.5 uM after 48 hrs post treatment relative to control. It is filed as cell-based. The gist of the method:
as §1

Data set [20] deals with T2, 2-Hydroxyacid oxidase 1. Nature of the data set: Inhibition of mouse recombinant glycolate oxidase expressed in Escherichia coli using glycolate as substrate by Dixon plot and Cornish-Bowden plot analysis. The method in brief:
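Recombinant mGO held at constant enzyme concentration and tested with increasing inhibitor at several glycolate concentrations in the HRP/DCIP 515 nm assay. Inhibition type read from Cornish-Bowden and Dixon plots; Ki taken as the intersection of the lines.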

Data set [21] deals with T1, 2-Hydroxyacid oxidase 1 (Mus musculus). Put plainly: Inhibition of glycolate oxidase in C57BL/6 Agxt1-/- mouse hepatocytes using glycolate as substrate assessed as reduction in oxalate production at 6.25 uM after 24 hrs post treatment relative to control. In kind it is cell-based. The method in brief: as §1
The subject of data set [22] is Hepatocyte. Put plainly: Cytotoxicity against C57BL/6 Agxt1-/- mouse hepatocytes after 24 to 48 hrs by Celltiter reagent based assay. In kind it is cell-based. The method in brief:
as §3

In data set [23] the target is T1, 2-Hydroxyacid oxidase 1 (Mus musculus). Nature of the data set: Inhibition of glycolate oxidase in C57BL/6 Agxt1-/- mouse hepatocytes using glycolate as substrate assessed as reduction in oxalate production at 12.5 uM after 24 hrs post treatment relative to control. It is filed as cell-based. The method in brief: as §1
Data set [24] shares this target. Nature of the data set: Potency index, ratio of EC50 for CCPST to EC50 for test compound for inhibition of glycolate oxidase in C57BL/6 Agxt1-/- mouse hepatocytes using glycolate as substrate assessed as reduction in oxalate production after 24 hrs. In kind it is cell-based.

Active and inactive are the calls of the source. The calls are words filed in the database; no cut-off is given here.

With `O=C(O)c1cc(-c2ccco2)ccc1O`, in [1], the Drug metabolism result is reported as “Metabolite_Notdetected”. Also, the inhibition entry in data set [2] was “Active”. Moreover, the EC50 is 18 µM in data set [3], 7.88 µM at 2-Hydroxyacid oxidase 1 [4], 9.2 µM at 2-Hydroxyacid oxidase 1 [6] and 3.59 µM on 2-Hydroxyacid oxidase 1 [7]. Also, the inhibition was found to be 26.5% in [5] and 12.6% in the data set with Armoracia rusticana. For the same compound, in [8], the half-life at 2 µM is 61.9 min. Besides, in the data set on Hepatocyte [9], the Activity result is “Toxic”. Further, the fold change (FC) in data set [10] was found to be 0. For the same compound, in data set [11], the Ratio EC50 was found to be 7.

Consider `O=C(O)c1nnsc1Sc1ccc(Cl)cc1`, for which the IC50 against 2-Hydroxyacid oxidase 1 [12] and on 2-Hydroxyacid oxidase 1 [17] was 43.5 µM each time. This compound registered a Ki on 2-Hydroxyacid oxidase 1 [12] of 20.3 µM. Further, the EC50 at 2-Hydroxyacid oxidase 1 [13] was found to be 34 µM; on 2-Hydroxyacid oxidase 1 [15] it was 25.3 µM; on 2-Hydroxyacid oxidase 1 [16] it was 33 µM. The inhibition in data set [14] amounted to 34.8%. Further, the fold change (FC) in [18] worked out at 0.63. Moreover, in the data set on Mus musculus, the Activity is recorded as 30 - 50%.

As for `O=Cc1ccc(-c2ccc(O)c(C(=O)O)c2)o1`, the inhibition worked out at 62.3% in data set [19], 67.3% in data set [21], 42.7% in data set [14] and 106% in [23]. Besides, the Ki at 2-Hydroxyacid oxidase 1 [20] turned out to be 47.2 µM. Moreover, the values for the EC50 at 2-Hydroxyacid oxidase 1 [4], on 2-Hydroxyacid oxidase 1 [6] and at 2-Hydroxyacid oxidase 1 [7] were 8.36 µM, 11.2 µM and 3.45 µM, respectively. Further, in the data set with Hepatocyte [22], the Activity result is given as “Non-Toxic”. Besides, the IC50 on 2-Hydroxyacid oxidase 1 [17] is 38.2 µM. For the same compound, in data set [8], the half-life at 2 µM was 13.3 min. Moreover, the Ratio EC50 amounted to 5 in data set [24] and 7 in data set [11]. The fold change (FC) in data set [10] was 0.
